What was measured:
Beta-secretase 1 [1] = target: T1, Beta-secretase 1 (Homo sapiens, UniProt P56817); assay: Inhibition of human BACE1 by FRET based peptide cleavage assay
Beta-secretase 2 = target: T2, Beta-secretase 2 (Homo sapiens, UniProt Q9Y5Z0); assay: Inhibition of human BACE2 by FRET based peptide cleavage assay
T2 sequence (Q9Y5Z0 whole entry): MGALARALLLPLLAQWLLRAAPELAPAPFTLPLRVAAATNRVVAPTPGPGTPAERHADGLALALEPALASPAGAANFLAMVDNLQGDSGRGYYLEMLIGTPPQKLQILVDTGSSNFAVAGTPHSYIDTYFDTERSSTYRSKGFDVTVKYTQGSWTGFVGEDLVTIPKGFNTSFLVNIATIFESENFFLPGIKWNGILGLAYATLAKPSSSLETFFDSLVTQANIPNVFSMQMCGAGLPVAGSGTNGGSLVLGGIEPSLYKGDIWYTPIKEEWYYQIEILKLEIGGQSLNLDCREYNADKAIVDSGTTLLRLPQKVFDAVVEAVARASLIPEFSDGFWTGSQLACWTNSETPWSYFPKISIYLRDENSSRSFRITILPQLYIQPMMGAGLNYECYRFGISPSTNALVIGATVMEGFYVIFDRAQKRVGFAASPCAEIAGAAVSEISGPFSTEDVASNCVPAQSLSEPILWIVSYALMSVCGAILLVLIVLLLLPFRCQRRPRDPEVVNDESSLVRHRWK

Cathepsin D [2] = target: T3, Cathepsin D (Homo sapiens, UniProt P07339); assay: Inhibition of human cathepsin D by FRET based peptide cleavage assay
T3 sequence (P07339 65-162 limits assumed): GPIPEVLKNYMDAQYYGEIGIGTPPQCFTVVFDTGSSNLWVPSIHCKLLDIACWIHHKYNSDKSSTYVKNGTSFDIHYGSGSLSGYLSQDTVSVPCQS
T3 sequence (P07339 169-412 limits assumed): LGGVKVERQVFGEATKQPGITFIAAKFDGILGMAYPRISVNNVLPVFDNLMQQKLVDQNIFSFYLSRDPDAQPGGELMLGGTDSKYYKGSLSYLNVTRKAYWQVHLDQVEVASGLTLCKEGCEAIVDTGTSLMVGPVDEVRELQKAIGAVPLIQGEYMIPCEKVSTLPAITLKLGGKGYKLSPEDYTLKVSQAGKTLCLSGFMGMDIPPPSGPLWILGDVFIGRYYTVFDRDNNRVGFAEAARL

Beta-secretase 1 [3] = target: T1, Beta-secretase 1; assay: Inhibition of BACE1 expressed in CHOK1 cells coexpressing human recombinant wild type APP assessed as blockade of amyloid beta production by ELISA; assay type: cell-based, CHO-K1
Mus musculus = assay: Reduction in amyloid beta 40 level in Tg2576 mouse plasma at 100 mg/kg, po after 8 hrs; assay type: functional; design: scale not given: the % may be the effect or the level left
Procedure, shortened: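 Tg2576 mice received a single acute oral dose. Plasma Aβ40 was measured 8 h after dosing.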

Cathepsin D [4] = target: T3, Cathepsin D; assay: Inhibition of human cathepsin D at 100 uM by FRET based peptide cleavage assay
[5] = Inhibition of pepsin by FRET based peptide cleavage assay
Renin = target: T4, Renin (Homo sapiens, UniProt P00797); assay: Inhibition of human recombinant renin by FRET based peptide cleavage assay
T4 sequence (P00797 whole entry): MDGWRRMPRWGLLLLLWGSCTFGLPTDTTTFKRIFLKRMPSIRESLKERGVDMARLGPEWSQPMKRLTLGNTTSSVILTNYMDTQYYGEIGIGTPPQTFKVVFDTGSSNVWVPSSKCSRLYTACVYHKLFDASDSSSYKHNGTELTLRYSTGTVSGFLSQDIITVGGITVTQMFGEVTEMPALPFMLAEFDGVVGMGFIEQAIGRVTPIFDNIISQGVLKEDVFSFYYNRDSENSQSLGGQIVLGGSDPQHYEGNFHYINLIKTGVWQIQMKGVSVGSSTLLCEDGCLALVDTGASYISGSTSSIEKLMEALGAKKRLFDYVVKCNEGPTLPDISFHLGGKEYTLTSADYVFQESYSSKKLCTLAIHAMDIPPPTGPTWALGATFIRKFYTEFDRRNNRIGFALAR

Homo sapiens = species: Homo sapiens; assay: Selectivity for human BACE1 over human BACE2
[6] = target: T5, Beta-secretase 2 (Homo sapiens) (UniProt Q9Y5Z0); settings: 25 uM
T5 sequence (whole entry): T2 sequence (Q9Y5Z0 whole entry)

[7] = Dissociation constant, pKa of the compound; assay type: physicochemical

T1 sequence (P56817 whole entry): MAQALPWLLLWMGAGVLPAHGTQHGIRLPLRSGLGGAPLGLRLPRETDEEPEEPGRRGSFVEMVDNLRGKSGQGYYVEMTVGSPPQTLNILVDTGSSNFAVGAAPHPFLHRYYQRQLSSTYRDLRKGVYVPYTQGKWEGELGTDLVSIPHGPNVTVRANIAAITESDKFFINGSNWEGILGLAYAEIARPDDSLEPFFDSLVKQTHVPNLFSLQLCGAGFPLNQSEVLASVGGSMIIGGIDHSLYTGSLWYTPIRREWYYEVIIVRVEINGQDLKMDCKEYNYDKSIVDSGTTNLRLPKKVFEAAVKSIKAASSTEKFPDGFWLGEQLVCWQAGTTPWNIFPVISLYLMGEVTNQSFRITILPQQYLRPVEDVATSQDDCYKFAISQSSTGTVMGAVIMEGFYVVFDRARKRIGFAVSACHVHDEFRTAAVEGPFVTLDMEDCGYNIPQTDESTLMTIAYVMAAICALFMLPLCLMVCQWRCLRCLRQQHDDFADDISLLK

IC50 (Beta-secretase 1 [1]) [µM] | IC50 (Beta-secretase 2) [µM] | IC50 (Cathepsin D [2]) [µM] | EC50 (Beta-secretase 1 [3]) [µM] | Structure (SMILES) | further results
0.05 | 0.17 | 8.18 | 0.67 | CCCCOc1cc(C2(c3cccc(-c4cccnc4)c3)N=C(N)N(C)C2=O)ccc1OC (configuration not stated) | 
 | 9.69 | 4.18 |  | CN1C(=O)C(c2ccc(OC(F)(F)F)cc2)(c2ccc(F)c(-c3cncnc3)c2)N=C1N (configuration not stated) | 
0.05 | 0.6 | 10.3 | 0.52 | CCOc1cc(C2(c3cccc(-c4cccnc4)c3)N=C(N)N(C)C2=O)ccc1OC (configuration not stated) | 
0.63 | 2.32 | 2.19 | 1.75 | COc1ccc(C2(c3ccc(C#N)c(-c4cccnc4)c3)N=C(N)N(C)C2=O)cc1C (configuration not stated) | 
 | 0.96 | 1.87 |  | COc1ccc(C2(c3cccc(-c4cccnc4)c3)N=C(N)N(C)C2=O)cc1C1CCCC1 (configuration not stated) | 
0.05 | 0.2 | 10.1 | 0.68 | CCCOc1cc(C2(c3cccc(-c4cccnc4)c3)N=C(N)N(C)C2=O)ccc1OC (configuration not stated) | 
 | 0.5 | 10.9 |  | CN1C(=O)C(c2cccc(-c3cccnc3)c2)(c2ccc3c(c2)OCCO3)N=C1N (configuration not stated) | 
1.36 | 5.04 | 26.2 | 2.83 | CN1C(=O)C(c2ccc(OC(F)(F)F)cc2)(c2cccc(-c3cncnc3)c2F)N=C1N (configuration not stated) | 
0.32 | 1.26 | 8.55 |  | CN1C(=O)C(c2ccc(OC(F)(F)F)cc2)(c2cc(F)cc(-c3cncnc3)c2)N=C1N (configuration not stated) | IC50 [5]: 35.1 µM; IC50 (Renin): 13.8 µM
3.1 | 1.72 |  | 3.35 | COc1ccc(C2(c3ccccc3)N=C(N)N(C)C2=O)cc1 (configuration not stated) | inhibition (Cathepsin D [4]): 3%
0.52 | 5.99 | 2.05 | 2.57 | COc1ncccc1-c1cccc(C2(c3ccc(OC(F)(F)F)cc3)N=C(N)N(C)C2=O)c1 (configuration not stated) | 
 | 0.96 | 2.47 |  | COc1ccc(C2(c3ccc(C)c(-c4cccnc4)c3)N=C(N)N(C)C2=O)cc1C (configuration not stated) | 
 | 1 | 3.51 |  | COc1ccc(C2(c3cccc(-c4cccnc4)c3)N=C(N)N(C)C2=O)cc1C(F)(F)F (configuration not stated) | 
 |  |  | 0.11 | COc1ccc(C2(c3cccc(-c4cccnc4F)c3)N=C(N)N(C)C2=O)cc1C (configuration not stated) | 
 | 2.51 | 4.43 |  | COc1ccc(-c2cccc(C3(c4ccc(OC(F)(F)F)cc4)N=C(N)N(C)C3=O)c2)cn1 (configuration not stated) | 
 | 7.54 | 2.33 |  | CN1C(=O)[C@@](c2ccc(OC(F)(F)F)cc2)(c2ccc(F)c(-c3cncnc3)c2)N=C1N | 
0.05 | 0.52 | 5.2 | 0.42 | COc1ccc(C2(c3cccc(-c4cccnc4)c3)N=C(N)N(C)C2=O)cc1F (configuration not stated) | 
3.47 | 1.19 |  | 5.9 | COc1cccc(C2(c3ccccc3)N=C(N)N(C)C2=O)c1 (configuration not stated) | inhibition (Cathepsin D [4]): 46%
0.15 | 0.55 | 7.3 | 4.5 | COc1ccc(C2(c3cccc(-c4cccnc4)c3)N=C(N)N(C)C2=O)cc1C#N (configuration not stated) | 
 | 9.97 | 11.6 |  | CN1C(=O)[C@](c2ccc(OC(F)(F)F)cc2)(c2ccc(F)c(-c3cncnc3)c2)N=C1N | 
 | 0.56 | 6.28 |  | COc1ccc(C2(c3cccc(-c4cccnc4)c3)N=C(N)N(C)C2=O)cc1Cl (configuration not stated) | 
 |  | 23.1 |  | COc1ccc(C2(c3cccc(-c4cccnc4)c3)N=C(N)N(C)C2=O)cc1OC (configuration not stated) | 
 | 1.59 | 14.3 |  | COc1ccc(C2(c3cccc(-c4cncnc4)c3)N=C(N)N(C)C2=O)cc1C (configuration not stated) | IC50 [5]: 33.3 µM; IC50 (Renin): 42.3 µM
0.06 | 1.84 | 12.2 | 0.87 | COc1ccc(C2(c3cccc(-c4cccnc4)c3)N=C(N)N(C)C2=O)cc1OC(C)C (configuration not stated) | 
 | 0.3 | 8.3 |  | COc1ccc(C2(c3cccc(-c4cccnc4)c3)N=C(N)N(C)C2=O)cc1OC1CCCC1 (configuration not stated) | 

More lines, now with the values behind:

Structure (SMILES) | IC50 (Beta-secretase 1 [1]) [µM] | IC50 (Beta-secretase 2) [µM] | IC50 (Cathepsin D [2]) [µM] | EC50 (Beta-secretase 1 [3]) [µM] | further results
CN1C(=O)C(c2ccccc2)(c2cccc(Cl)c2)N=C1N (configuration not stated) | 2.5 | 0.42 | 69.2 | 6.97 | 
COc1ccc([C@@]2(c3ccc(F)c(-c4cccnc4F)c3)N=C(N)N(C)C2=O)cc1C |  | 0.81 | 0.82 |  | Activity (Mus musculus): 69%
CCCCOc1ccc(C2(C34CC5CC(CC(C5)C3)C4)N=C(N)N(C)C2=O)cc1 (configuration not stated) |  | 5.55 | 8.4 |  | 
CCN1C(=O)C(c2ccccc2)(c2ccccc2)N=C1N |  | 5.16 |  | 8.13 | inhibition (Cathepsin D [4]): 33%
COc1ccc(C2(c3cccc(-c4cccnc4)c3)N=C(N)N(C)C2=O)cc1C (configuration not stated) |  |  |  |  | IC50 [5]: 19.6 µM; IC50 (Renin): 93.4 µM
COc1ccc(C2(C34CC5CC(CC(C5)C3)C4)N=C(N)N(C)C2=O)cc1OC (configuration not stated) | 0.27 | 9.59 | 36.6 | 0.19 | Ratio IC50 (Homo sapiens): 20
CCc1cc(C2(C34CC5CC(CC(C5)C3)C4)N=C(N)N(C)C2=O)ccc1OC (configuration not stated) | 0.28 | 4.33 | 14.1 | 0.76 | Ratio IC50 (Homo sapiens): 20
COc1ccc(C2(C34CC5CC(CC(C5)C3)C4)N=C(N)N(C)C2=O)cc1C (configuration not stated) |  | 6.29 | 11.1 |  | IC50 [5]: 15 µM; IC50 (Renin): 59.5 µM
COc1ccc([C@]2(C34CC5CC(CC(C5)C3)C4)N=C(N)N(C)C2=O)cc1 |  | 0.23 | 13.4 |  | 
COc1ccc([C@@]2(C34CC5CC(CC(C5)C3)C4)N=C(N)N(C)C2=O)cc1 |  |  | 20.8 |  | inhibition [6]: 50%
CN1C(=O)C(c2ccccc2)(c2ccccc2)N=C1N |  |  |  |  | IC50 [5]: 11.1 µM; IC50 (Renin): 9.6 µM; pKa [7]: 5.7; inhibition (Cathepsin D [4]): 36%
COc1ccc([C@]2(c3ccc(F)c(-c4cccnc4F)c3)N=C(N)N(C)C2=O)cc1C |  | 1.64 | 2.71 |  | 
NC1=NC(c2ccccc2)(c2ccccc2)C2=NCCCN12 |  |  |  |  | pKa [7]: 7.6
COc1ccc(C2(c3ccc(F)c(-c4cccnc4F)c3)N=C(N)N(C)C2=O)cc1C (configuration not stated) |  | 1.84 | 2.41 |  | IC50 [5]: 66.3 µM; IC50 (Renin): 23.2 µM
CN1C(=O)C(c2cccc(-c3cccnc3)c2)(c2ccc3c(c2)OCO3)N=C1N (configuration not stated) |  | 0.54 | 21.4 |  | 
CN1C(=O)C(c2ccc(OC(F)(F)F)cc2)(C23CC4CC(CC(C4)C2)C3)N=C1N (configuration not stated) |  | 3.87 | 6.22 |  | 
COc1ccc(C2(C34CC5CC(CC(C5)C3)C4)N=C(N)N(C)C2=O)cc1 (configuration not stated) |  | 0.68 | 15.3 |  | IC50 [5]: 14.4 µM; IC50 (Renin): 53.3 µM
CN1C(=O)C(c2ccccc2)(C23CC4CC(CC(C4)C2)C3)N=C1N (configuration not stated) |  | 0.83 | 27.3 |  | 
COc1ccc([C@]2(C34CC5CC(CC(C5)C3)C4)N=C(N)N(C)C2=O)cc1C |  | 4.02 | 9.21 |  | 
COc1ccc([C@@]2(C34CC5CC(CC(C5)C3)C4)N=C(N)N(C)C2=O)cc1C |  | 73.6 | 13.1 |  | 
CN1C(=O)C(c2ccccc2)(c2ccc(Cl)cc2)N=C1N (configuration not stated) | 2.25 | 1.84 | 38.2 | 2.13 | 
COc1ccc(C2(c3ccc(F)c(-c4cncnc4)c3)N=C(N)N(C)C2=O)cc1C (configuration not stated) |  | 2.8 | 6.7 |  | IC50 [5]: 35.3 µM; IC50 (Renin): 57.6 µM
CN1C(=O)C(c2cccc(-c3cccnc3)c2)(c2ccc3c(c2)CCO3)N=C1N (configuration not stated) |  | 1.13 | 23.9 |  | 
NC1=NC(c2ccccc2)(c2ccccc2)C(=O)N1 |  | 87.2 |  | 23.5 | inhibition (Cathepsin D [4]): 13%
CCOc1ccc(C2(C34CC5CC(CC(C5)C3)C4)N=C(N)N(C)C2=O)cc1 (configuration not stated) |  | 2.53 | 11.5 |  | 

From ChEMBL document CHEMBL1156789, “Design and synthesis of 5,5'-disubstituted aminohydantoins as potent and selective human beta-secretase (BACE1) inhibitors” (J Med Chem, 2010)
